Results on two compounds are retold here after ChEMBL document CHEMBL4393705, “New chalcone-sulfonamide hybrids exhibiting anticancer and antituberculosis activity” (Eur J Med Chem, 2019).

A value given as a limit tells only on which side of the number the result lay.

Holding throughout (format): functional
For assay [1], the system named is U-251. Briefly: Anticancer activity against human U251 cells assessed as increase in cell death at 10 uM after 48 hrs by SRB assay relative to control. The method in brief: (§1)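 NCI single-dose screen at 10 µM. Cells in RPMI-1640 with 5% FBS and 2 mM L-glutamine, preincubated 24 h, then exposed 48 h at 37°C, 5% CO2. Protein measured by TCA fixation and SRB staining, absorbance 515 nm. Growth percent is calculated against time-zero and untreated control plates; negative values indicate net cell loss.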
Background: The SRB assay estimates cell density from bound dye.

The subject of another assay is KM12. As to the kind of experiment: Anticancer activity against human KM12 cells assessed as cell growth inhibition measured after 48 hrs by SRB assay. The conditions noted are these: KM12, 48 h. In outline:
(§2)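 NCI-60 five-dose screen at 100, 10, 1.0, 0.1 and 0.01 µM final. Cells in RPMI-1640 with 5% FBS and 2 mM glutamine were seeded 24 h ahead at 37°C, 5% CO2. Compound exposure was 48 h, followed by TCA fixation and SRB staining, read at 515 nm. GI50 is the concentration giving 50% lower net protein increase than control, using time-zero plates.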

A further assay has as its system MDA-MB-435. As to the kind of experiment: Anticancer activity against human MDA-MB-435 cells assessed as cell growth inhibition measured after 48 hrs by SRB assay. The note with it: MDA-MB-435, 48 h. The method in brief:
as §2

The subject of the next assay is ACHN. As to the kind of experiment: Anticancer activity against human ACHN cells assessed as cell growth inhibition measured after 48 hrs by SRB assay. The conditions noted are these: for CC50: read-out: LC50 (the source's name). The method in brief: as §2
The test system of another assay is HCC 2998. As to the kind of experiment: Anticancer activity against human HCC2998 cells assessed as cell growth inhibition measured after 48 hrs by SRB assay. The note with it: HCC 2998, 48 h. In outline:
as §2

The test system of a further assay is NCI-H322M. Briefly: Anticancer activity against human NCI-H322M cells assessed as cell growth inhibition measured after 48 hrs by SRB assay. The method in brief: as §2
A further assay relates to K562. As to the kind of experiment: Anticancer activity against human K562 cells assessed as tumour cell growth at 10 uM after 48 hrs by SRB assay relative to control. In outline: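 NCI 60-line primary screen at a single 10 μM dose in RPMI-1640 with 5% FBS and 2 mM L-glutamine. Cells were preincubated 24 h at 37 °C in 5% CO₂, with time-zero plates fixed with TCA. Compounds (DMSO, diluted in gentamicin medium) were incubated 48 h, then cells TCA-fixed and stained with 0.4% SRB (A515). Growth percent was derived from time-zero, control and treated absorbances.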

For a further assay, the system named is SF-539. As to the kind of experiment: Anticancer activity against human SF539 cells assessed as increase in cell death at 10 uM after 48 hrs by SRB assay relative to control. The method in brief: as §1
For a further assay, the system named is HL-60. As to the kind of experiment: Anticancer activity against human HL60 cells assessed as cell growth inhibition measured after 48 hrs by SRB assay. The note with it: HL-60, 48 h; for CC50: read-out: LC50 (the source's name). In outline:
as §2

Assay [2] concerns U-251. Briefly: Anticancer activity against human U251 cells assessed as cell growth inhibition measured after 48 hrs by SRB assay. The conditions noted are these: U-251, 48 h. The method in brief: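 NCI 60-cell screen, five-dose mode at 100, 10, 1.0, 0.1 and 0.01 µM. Cells grown in RPMI-1640 with 5% FBS and 2 mM L-glutamine, seeded and held 24 h at 37°C, 5% CO2, then exposed for 48 h. Fixed with cold TCA (10% final), stained with 0.4% SRB and read at 515 nm. Time-zero plates were used. GI50 is the concentration giving 50% lower net protein increase than control.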

Another assay relates to PC-3. As to the kind of experiment: Anticancer activity against human PC3 cells assessed as increase in cell death at 10 uM after 48 hrs by SRB assay relative to control. In outline:
(§3)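 NCI-60 single-dose screen at 10 µM in RPMI-1640 with 5% FBS and 2 mM glutamine. Exposure was 48 h at 37°C, 5% CO2, with time-zero plates fixed at dosing. Read-out was TCA fixation and SRB at 515 nm. Growth percent = (Ti−Tz)/Tz×100 where Ti<Tz, so negative values mean net cell loss.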

A further assay concerns RPMI-8226. As to the kind of experiment: Anticancer activity against human RPMI8226 cells assessed as increase in cell death at 10 uM after 48 hrs by SRB assay relative to control. The method in brief:
as §3

A further assay deals with 786-0. Briefly: Anticancer activity against human 786-O cells assessed as increase in cell death at 10 uM after 48 hrs by SRB assay relative to control. The method in brief:
as §3

The subject of a further assay is HCT-116. As to the kind of experiment: Anticancer activity against human HCT116 cells assessed as increase in cell death at 10 uM after 48 hrs by SRB assay relative to control. The method in brief:
as §3

In another assay the test system is M14. As to the kind of experiment: Anticancer activity against human M14 cells assessed as increase in cell death at 10 uM after 48 hrs by SRB assay relative to control. In outline: as §3
For the next assay, the system named is HOP-92. Briefly: Anticancer activity against human HOP92 cells assessed as increase in cell death at 10 uM after 48 hrs by SRB assay relative to control. The method in brief: as §3

As to `COc1ccc(C(=O)/C=C/c2ccc(Cl)cc2)cc1S(=O)(=O)Nc1c(N)nc(SC)[nH]c1=O`, the Activity in the assay on U-251 [1] was 4.2%; in the assay with K562, 3.84%; in the assay on SF-539, 5.49%. The GI50 in the assay on KM12 amounted to 2.09 µM; in the assay with MDA-MB-435, 2.95 µM; in the assay on ACHN it was 3.23 µM; in the assay with HCC 2998 it was 1.92 µM; in the assay with NCI-H322M, 2.38 µM; in the assay with HL-60, 3.2 µM. The 50% growth inhibitory concentration (GI50) in the assay with U-251 [2] came to 1.58 µM. Besides, the LC50 (lethal concentration, 50% net cell kill) in the assay on KM12 was determined as 9.76 µM. In addition, the LC50 (concentration killing 50% of cells present at time zero) in the assay on MDA-MB-435 came to 48 µM. Besides, the CC50 with ACHN was 36.5 µM; in the assay with HL-60, greater than 100 µM. Moreover, the LC50 in the assay on HCC 2998 is 6.5 µM; with NCI-H322M it was 28 µM; in the assay on U-251 [2] it was 6.16 µM.
Consider `COc1ccc(C(=O)/C=C/c2ccc(Cl)cc2)cc1S(N)(=O)=O`, for which the Activity in the assay with PC-3 came to 55.63%; in the assay on RPMI-8226, 31.74%; with 786-0, 30.67%; in the assay with HCT-116, 78.33%; in the assay with M14, 57.32%; in the assay on HOP-92 it was 26.57%. The 50% growth inhibitory concentration (GI50) in the assay with KM12 was 1.73 µM; in the assay with MDA-MB-435, 4.34 µM; in the assay with ACHN it was 1.94 µM; in the assay with HCC 2998, 1.78 µM; with NCI-H322M it was 2.04 µM; in the assay with HL-60, 3.08 µM. Also, in the assay on U-251 [2], the concentration for 50% growth inhibition (GI50) turned out to be 1.96 µM. For the same compound, the LC50 (lethal concentration, 50% net cell kill) with KM12 was determined as 8.26 µM. Also, in the assay with MDA-MB-435, the LC50 (concentration killing 50% of cells present at time zero) amounted to 41.6 µM. Besides, the CC50 in the assay on ACHN is 8.75 µM; in the assay with HL-60 it was greater than 100 µM. Besides, the LC50 with HCC 2998 was determined as 7.48 µM; in the assay on NCI-H322M, 28.8 µM; in the assay with U-251 [2] it was 9.33 µM.

The GI50 is the concentration that inhibits growth by half. What is called LC50 is the concentration lethal to half of the exposed cells or organisms.
